How the values were obtained:
Rattus norvegicus [1] = assay: Toxicity in Sprague-Dawley rat assessed as increase in body weight at 1 mg/kg/day administered for 16 days measured on day 16 post last dose (reference value: 195 +/- 16%); format: organism-based; settings: in vivo, 384 h
Rattus norvegicus [2] = assay: Toxicity in Sprague-Dawley rat assessed as food intake at 50 mg/kg/day measured after 2 weeks (reference value: 24.8 +/- 1.1 g/day); format: organism-based; settings: in vivo, 336 h
Rattus norvegicus [3] = assay: Hypocholesterolemic activity in Sprague-Dawley rat assessed as serum cholesterol level at 20 mg/kg/day, po administered via intubation measured on day 10 by Liebermann-Burchard method relative to control; format: functional
How it was run: (§1)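 Male Sprague-Dawley rats given compound homogenized in 1% CMC once daily at 11:00 a.m. by oral intubation needle (0.2 cc), doses calculated on weekly body weights; tail-vein blood drawn 24 h after last dose; nonhemolyzed serum (30 μ) assayed by modified Liebermann-Burchard method; N = 8; % of control, mean ± SD; Student's t test.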

Rattus norvegicus [4] = assay: Hypocholesterolemic activity in Sprague-Dawley rat assessed as serum cholesterol level at 10 mg/kg/day, po administered via intubation measured on day 4 by Liebermann-Burchard method relative to control; format: functional; how it was run: as §1

What does the source list for `CCCCCCCCCCCCCCC(C)=O`?
Activity (Rattus norvegicus [1]): 229%; Activity (Rattus norvegicus [2]): 25.6 g/day; Activity (Rattus norvegicus [3]): 76%; Activity (Rattus norvegicus [4]): 79%

Reference: ChEMBL document CHEMBL3272112, “Cycloalkanones. 8. Hypocholesterolemic activity of long-chain ketones related to pentadecanone” (J Med Chem, 1976)
